In brackets after ≈: the same amount, converted by molar mass. Activity calls are given as the source filed them. The rule behind the calls is not given here.
Key:
[1] = Ratio of nevirapine CC50 to compound CC50 for human MOLT3 cells; format: ADME, cell-based, MOLT-3
[2] = Ratio of Lamivudine CC50 to compound CC50 for human MOLT3 cells; format: ADME, cell-based, MOLT-3
[3] = Ratio of zidovudine CC50 to compound CC50 for human MOLT3 cells; format: ADME, cell-based, MOLT-3
[4] = system: Human immunodeficiency virus 1; assay: Antiviral activity against HIV1 infected in human PBMC assessed as inhibition of gag gene expression at 1 ug/ml after 5 days post infection by quantitative real time RT-PCR; format: functional, organism-based
Procedure, shortened: (§1)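 PBMC were stimulated overnight with 2 µg/ml PHA and infected for 2 h with clarified H9/HIV-1IIIB supernatant at 20 ng/ml p24. They were then cultured with IL-2 20 U/ml. Compound was added 4 h before infection and re-added daily at half concentration, with 0.5% methanol as vehicle control. At 5 days pi, gag mRNA was measured by SYBR Green RQ-PCR in triplicate, normalized to GUSB (2^-ΔΔCt).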

[5] = Ratio of CC50 for PHA-stimulated human PBMC to IC50 for HIV1 infected in human PBMC
[6] = system: Human T-cell leukemia virus type I; assay: Ratio of IC50 for nevirapine to compound IC50 for Human T-cell leukemia/lymphoma virus type 1 reverse transcriptase activity
[7] = system: Human T-cell leukemia virus type I; assay: Antiviral activity against Human T-cell leukemia/lymphoma virus type 1 infected in human PBMC assessed as inhibition of tax/rex gene expression at 5 ug/ml after 3 weeks post infection by quantitative real time RT-PCR; format: functional, organism-based
Procedure, shortened: (§2)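 Compound was added to PBMC cultures at the onset of HTLV-1 infection and re-added at half concentration on days 3, 7 and 10 pi, with 0.5% methanol as vehicle control. Cells were harvested 3 weeks pi and debris removed on a density gradient. Tax/rex mRNA was quantified by SYBR Green RT-PCR (40 cycles, 95/60 °C) against GUSB using the comparative Ct method.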

[8] = Cytotoxicity against PHA-stimutated human PBMC after 24 hrs by MTS assay; format: cell-based; conditions: PHA-stimulated PBMC
[9] = system: Human immunodeficiency virus 1; assay: Antiviral activity against HIV1 infected in human PBMC assessed as inhibition of gag gene expression after 5 days post infection by quantitative real time RT-PCR; format: functional, organism-based; conditions: Human immunodeficiency virus 1, 120 h
Procedure, shortened: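 Donor PBMC (HIV-, HBV-, HCV-seronegative) stimulated overnight with PHA 2 µg/ml, then infected 2 h with clarified H9/HIV-1IIIB supernatant (20 ng/ml p24), then cultured with IL2 20 U/ml. Compounds added 4 h pre-infection and re-added daily at half concentration; vehicle ≤0.5% methanol. Harvest day 5; gag mRNA by SYBR RQ-PCR vs GUSB (2^-ΔΔCt); three experiments in triplicate; IC50.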

[10] = Cytotoxicity against human MOLT3 cells after 24 hrs by MTS assay; format: cell-based, MOLT-3
Procedure, shortened: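 MOLT-3 cells (1 × 10^4) were exposed for 1 day in RPMI with 5% FBS to seven concentrations (1 ng/ml–1 mg/ml). MTS formazan formation was read at 490 nm after 1 h with reagent. Mean CC50 comes from three independent experiments.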

[11] = Inhibition of Human T-cell leukemia/lymphoma virus type 1 reverse transcriptase activity infected in human MT2 cells assessed as level of p19 antigen; format: cell-based, Human T-cell leukemia virus type I; conditions: Primate T-lymphotropic virus 1, MT2
[12] = biological target: Human immunodeficiency virus type 1 reverse transcriptase (Human immunodeficiency virus 1, UniProt Q72547); assay: Inhibition of HIV1 3B reverse transcriptase activity
Procedure, shortened: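 Commercial purified HIV-1 RT replaced the virion lysate in the same cell-free reverse transcription/20-cycle amplification assay. RTIC50 came from band densitometry over three independent experiments, with no compound pre-activation.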

[13] = system: Human T-cell leukemia virus type I; assay: Antiviral activity against Human T-cell leukemia/lymphoma virus type 1 infected in human PBMC assessed as inhibition of tax/rex gene expression after 3 weeks post infection by quantitative real time RT-PCR; format: functional, organism-based; conditions: Primate T-lymphotropic virus 1, 504 h
Procedure, shortened: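 PBMC infected with HTLV-1. Compounds were added at infection onset, then at half concentration on days 3, 7 and 10 pi; the vehicle was up to 0.5% methanol. Cells were harvested 3 weeks pi and debris removed on a density gradient. tax/rex mRNA was measured by SYBR RQ-PCR normalized to GUSB (2^-ΔΔCt). RQ-IC50 came from three experiments, each in triplicate.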

[14] = system: Human immunodeficiency virus 1; assay: Antiviral activity against HIV1 infected in human PBMC assessed as inhibition of gag gene expression at 0.27 ug/ml after 5 days post infection by quantitative real time RT-PCR; format: functional; conditions: Human immunodeficiency virus 1, 120 h
[15] = system: Human T-cell leukemia virus type I; assay: Antiviral activity against Human T-cell leukemia/lymphoma virus type 1 infected in human PBMC assessed as inhibition of tax/rex gene expression at 0.27 ug/ml after 3 weeks post infection by quantitative real time RT-PCR; format: functional; conditions: Primate T-lymphotropic virus 1, 504 h
[16] = system: Human immunodeficiency virus 1; assay: Antiviral activity against HIV1 infected in human PBMC assessed as inhibition of gag gene expression at 10 ug/ml after 5 days post infection by quantitative real time RT-PCR; format: functional, organism-based; procedure, shortened: as §1
[17] = system: Human T-cell leukemia virus type I; assay: Antiviral activity against Human T-cell leukemia/lymphoma virus type 1 infected in human PBMC assessed as inhibition of tax/rex gene expression at 10 ug/ml after 3 weeks post infection by quantitative real time RT-PCR; format: functional, organism-based; procedure, shortened: as §2
[18] = system: Human T-cell leukemia virus type I; assay: Antiviral activity against Human T-cell leukemia/lymphoma virus type 1 infected in human PBMC assessed as inhibition of tax/rex gene expression at 22.93 ug/ml after 3 weeks post infection by quantitative real time RT-PCR; format: functional; conditions: Primate T-lymphotropic virus 1, 504 h
[19] = system: Human immunodeficiency virus 1; assay: Antiviral activity against HIV1 infected in human PBMC assessed as inhibition of gag gene expression at 0.23 ug/ml after 5 days post infection by conventional RT-PCR; conditions: Human immunodeficiency virus 1, 120 h

Row | SMILES | selectivity ratio [1] | selectivity ratio [2] | selectivity ratio [3] | inhibition [4] | Ratio CC50/IC50 [5] | Ratio IC50 [6] | inhibition [7] | CC50 at 24 h [8] [µg/mL] | IC50 [9] [µg/mL] | CC50 at 24 h [10] [µg/mL] | IC50 [11] [µg/mL] | IC50 [12] [nM] | IC50 [13] [µg/mL] | inhibition at 0.27 µg/mL [14] [%] | inhibition at 0.27 µg/mL [15] [%] | inhibition [16] | inhibition [17] | inhibition at 22.93 µg/mL [18] [%] | inhibition at 0.23 µg/mL [19] [%]
1 | CC1(C)O[C@H]2CC(=O)OC[C@]23[C@H]2CC[C@@]4(C)[C@H](c5ccoc5)OC(=O)[C@H]5O[C@]54[C@]2(C)C(=O)C[C@@H]13 [LIMONIN] | 10 | 33 | 62 | Active | 450 | > 1000 | Active | 452 (≈ 960 µM) | 0.92 (≈ 1.96 µM) | 202 (≈ 428 µM) | 0.00031 (≈ 0.000659 µM) | 8.99 | 1.07 (≈ 2.27 µM) | – | – | – | – | – | –
2 | Cc1cn([C@H]2C[C@H](N=[N+]=[N-])[C@@H](CO)O2)c(=O)[nH]c1=O [ZIDOVUDINE] | – | – | – | – | – | – | – | 31.2 (≈ 117 µM) | – | 3.24 (≈ 12.1 µM) | – | – | 0.16 (≈ 0.599 µM) | 100 | 100 | – | – | – | –
3 | CC(=O)O[C@H]1CC(=O)OC(C)(C)[C@@H]2CC(=O)[C@]3(C)[C@H](CC[C@@]4(C)[C@@H](c5ccoc5)OC(=O)[C@H]5O[C@]543)[C@@]12C [NOMILIN] | 40 | 130 | 230 | – | – | – | – | 692 (≈ 1340 µM) | 13 (≈ 25.3 µM) | 756 (≈ 1470 µM) | 0.0026 (≈ 0.00505 µM) | 6.65 | 3.98 (≈ 7.73 µM) | – | – | Active | Active | – | –
4 | Cc1ccnc2c1NC(=O)c1cccnc1N2C1CC1 [NEVIRAPINE] | – | – | – | – | – | – | – | 40.9 (≈ 154 µM) | – | 20.1 (≈ 75.3 µM) | > 0.266 | – | – | 100 | – | – | – | – | –
5 | Nc1ccn([C@@H]2CS[C@H](CO)O2)c(=O)n1 [LAMIVUDINE] | – | – | – | – | – | – | – | 53 (≈ 231 µM) | 0.19 (≈ 0.829 µM) | 5.94 (≈ 25.9 µM) | – | – | 14.2 (≈ 62.1 µM) | – | – | – | – | 100 | 100

From ChEMBL document CHEMBL1687924, “Antiviral activity of seed extract from Citrus bergamia towards human retroviruses” (Bioorg Med Chem, 2011)
